Kir21 block – blocks the mouse Kir2.1 inward-rectifier potassium channel | hit rate 0.85% among 310,000 | AID 1672 | HEK293-Kir2.1, FluxOR thallium flux fluorescence; stronger effect = lower value | P35561 | B-score at 10 µM;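 active means fluorescence ratio B-score at or below minus 3 SD of library scores, with starting-brightness B-score within 2 SD, cut at about -4.2 in these data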;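 further: channel flux triggered by added potassium and thallium sulfate stimulus; B-score of peak minus minimum fluorescence over baseline after thallium stimulus; more negative B-score means stronger Kir2.1 block with less thallium influx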
KCNQ1 block – human KCNQ1 channel inhibition | P51787 | CHO-K1 KCNQ1, FluxOR thallium flux fluorescence; stronger effect = higher value | B-score at 10 µM | hit rate 1.3% among 310,000 | AID 2642;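 active means compounds whose thallium flux B-score, printed positive for inhibition, exceeds three library SD while starting fluorescence stays within three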;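 further: channel opened by potassium depolarization with thallium stimulus after 20 min compound exposure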
KCNK9 block – inhibitors of human KCNK9 two-pore domain potassium channel; Q9NPC2; HEK293 KCNK9, FluxOR thallium flux fluorescence; stronger effect = lower value; B-score at 10 µM; hit rate 1.2% among 310,000; AID 488922;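 active means ratio B-score over 3 SD below the library mean, with starting fluorescence within 5 SD of its mean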;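 further: negative B-score means less thallium flux so channel inhibition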
KCNK3 block – human KCNK3 channel inhibition, primary screen; O14649; hit rate 0.84% among 340,000; AID 602410; CHO-KCNK3 thallium flux, FluxOR fluorescence; stronger effect = lower value; B-score at 10 µM;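 active means B-score under library mean minus 4 SD, starting fluorescence ratio at most library mean plus 5 SD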;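 further: more negative B-score means stronger inhibition of thallium flux through KCNK3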
hERG rescue – shields human hERG channel from block by proarrhythmic agents | CHO-hERG, FluxOR thallium flux, dofetilide IC70 present | Q12809 | activation (rescue from dofetilide block), less the hit threshold, % at 10 µM | hit rate 0.51% among 310,000;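 active means activation above the mean of controls blocked by dofetilide plus 5 SD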;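 further: thallium influx through hERG after potassium depolarization seen as dye fluorescence rise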
Target sequence (Q12809 whole entry, looked up): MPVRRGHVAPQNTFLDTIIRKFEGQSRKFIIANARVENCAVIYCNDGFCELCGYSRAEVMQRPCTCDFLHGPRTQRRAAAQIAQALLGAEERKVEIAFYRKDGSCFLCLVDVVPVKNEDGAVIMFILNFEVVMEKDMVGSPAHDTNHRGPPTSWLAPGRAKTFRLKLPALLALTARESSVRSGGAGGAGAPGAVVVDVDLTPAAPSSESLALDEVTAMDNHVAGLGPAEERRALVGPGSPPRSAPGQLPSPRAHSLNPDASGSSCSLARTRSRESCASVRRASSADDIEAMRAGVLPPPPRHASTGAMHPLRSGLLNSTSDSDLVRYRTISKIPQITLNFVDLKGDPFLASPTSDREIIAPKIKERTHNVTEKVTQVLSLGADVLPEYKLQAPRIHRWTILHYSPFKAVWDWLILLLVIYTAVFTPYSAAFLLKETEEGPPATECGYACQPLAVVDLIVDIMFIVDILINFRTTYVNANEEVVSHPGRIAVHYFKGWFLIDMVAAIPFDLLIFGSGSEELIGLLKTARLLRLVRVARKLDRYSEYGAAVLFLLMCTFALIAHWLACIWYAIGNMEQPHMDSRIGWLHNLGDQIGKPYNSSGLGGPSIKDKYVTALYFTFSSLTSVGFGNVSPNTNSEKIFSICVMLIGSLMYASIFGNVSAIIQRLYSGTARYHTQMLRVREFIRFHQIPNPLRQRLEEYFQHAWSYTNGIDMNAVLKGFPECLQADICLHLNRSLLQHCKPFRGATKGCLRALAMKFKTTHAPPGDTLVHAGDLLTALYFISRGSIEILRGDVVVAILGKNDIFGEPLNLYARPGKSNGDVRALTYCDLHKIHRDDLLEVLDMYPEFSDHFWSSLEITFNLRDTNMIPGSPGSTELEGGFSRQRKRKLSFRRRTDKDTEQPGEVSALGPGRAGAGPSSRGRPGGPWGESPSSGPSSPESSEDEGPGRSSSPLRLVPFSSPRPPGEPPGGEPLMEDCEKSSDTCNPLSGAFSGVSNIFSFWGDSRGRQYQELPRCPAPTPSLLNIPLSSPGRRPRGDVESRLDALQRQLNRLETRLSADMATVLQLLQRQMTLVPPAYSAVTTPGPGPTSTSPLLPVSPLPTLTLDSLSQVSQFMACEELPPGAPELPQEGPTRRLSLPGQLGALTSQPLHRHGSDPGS
KCNQ1 act – human KCNQ1 channel potentiation or activation; P51787; CHO-K1 KCNQ1, thallium flux FluxOR fluorescence; stronger effect = higher value; B-score at 10 µM; hit rate 0.35% among 310,000; AID 2648;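 active means fluorescence ratio B-score, a plate-corrected score, at least three library SD, with initial intensity B-score within 5 SD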
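System: Stable KCNQ1 CHO-K1 line | Incubation: 90 min dye loading and 20 min compound exposure, both at room temperature | Measure: Ratio B score | Medium: Assay buffer for compound exposure, DMSO matched across wells | Compound dosing: Single-concentration screen | Probe or stimulus: K+/Tl+ depolarizing stimulus | Measured by: Kinetic FluxOR fluorescence, 10 s baseline plus 110 s post-stimulus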
KCNK9 inh conf – confirmation of human KCNK9 potassium channel inhibitors; shares compounds with KCNK9 block; HEK293 KCNK9 cells, FluxOR thallium flux fluorescence; inhibition, % at 10 µM; hit rate 43% among 4,900;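 active means thallium signal inhibited by more than 5 SD of the compound-free buffer control wells, on both duplicate plates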;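 further: 0% = assay buffer control wells without compound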
Kir2-1 spec – mouse Kir2.1 off-target activity of KCNK9 modulators; shares compounds with KCNK9 block; Kir2.1 cells, FluxOR thallium flux fluorescence; inhibition, % at 10 µM; hit rate 4% among 4,900;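 active means thallium signal drop more than 5 SD beyond the mean of the no-compound control wells, seen in both duplicate plates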;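 further: signal is fluorescence rise after thallium addition divided by baseline fluorescence; plate controls were assay buffer only for no effect and full block by chlorpromazine control for full effect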
HEK293 Tl ctr – second check of KCNK9 modulator effects in non-induced HEK293 cells | hit rate 40% among 4,900 | shares compounds with KCNK9 block | AID 492997 | inhibition, % at 10 µM | FluxOR thallium flux;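 active means thallium signal drop beyond 5 SD of the untreated control mean, on both duplicate plates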;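 further: plate controls were buffer only IC0 wells for no effect and SID17386958 at its maximal inhibitory level for full effect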
KCNK3 inh conf – human KCNK3 channel inhibition, confirmation assay. CHO-KCNK3 thallium flux, FluxOR fluorescence; 0% buffer, 100% carvedilol maximal block. AID 651638. shares compounds with KCNK3 block. hit rate 99% among 2,400. ratio percent of control, % at 10 µM;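 active means ratio percent of control, averaged over triplicates, above buffer control mean plus 5 SD, cut at about 64% in these data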;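 further: ratio is the fluorescence rise from min to max over baseline after thallium stimulus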
KCNK3 noninduced – activity in cells without induced KCNK3 expression | hit rate 40% among 2,400 | shares compounds with KCNK3 block | thallium flux ratio (lower = more inhibition) at 10 µM | non-induced KCNK3 parental cells, FluxOR thallium flux; stronger effect = lower value;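 active means thallium flux ratio, averaged over three wells, more than 5 SD below the buffer control mean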;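 further: host cells are CHO cells without KCNK3 induction; ratio is peak minus trough fluorescence over baseline then normalized to buffer controls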
* hit, by the source's call; i = inactive; . = no result shown. In the library only some 3.7% were active in any assay of this set; here they are far more common.

SMILES	Kir21 block	KCNQ1 block	KCNK9 block	KCNK3 block	hERG rescue	KCNQ1 act	KCNK9 inh conf	Kir2-1 spec	HEK293 Tl ctr	KCNK3 inh conf	KCNK3 noninduced
COc1ccccc1C(=O)Nc1cccc(NC(=O)c2ccccc2C)c1	0.76	i	-9.1*	-12*	-15	i	54%*	i	30%*	84*	i
CC1=NN(C(=O)COc2cc(C)ccc2C(C)C)C(O)(c2ccccc2)C1 (stereo not drawn)	-0.01	i	-15*	-9.8*	-11	i	58%*	i	38%*	120*	0.16*
COc1ccc(C2c3[nH]c4ccccc4c3CCN2Cc2cccn2-c2ncccn2)cc1C (stereo not drawn)	0.97	i	-18*	-13*	-20	i	54%*	i	36%*	131*	0.14*
CCOC(=O)NC(N(O)c1cccc(Cl)c1)C(Cl)(Cl)Cl (stereo not drawn)	-3.9	i	-13*	-12*	-7	i	54%*	i	28%*	112*	i
O=C(OCC(=O)N1CCN(C(=O)c2ccco2)CC1)c1cc(-c2ccc(Cl)c(Cl)c2Cl)nc2ccccc12	1.6	i	i	i	-13	i	.	.	.	.	.
O=C(N[C@@H](Cc1ccc(O)cc1)C(=O)O)c1cccnc1	0.31	i	i	i	-2	i	.	.	.	.	.
O=C(CSc1nc(Nc2ccccc2)nc(N2CCOCC2)n1)Nc1ccc([N+](=O)[O-])cc1	-0.18	i	i	i	-12	i	.	.	.	.	.
CCN(CC)CCn1c(SCC(=O)NCc2ccco2)nc2c(sc3ccccc32)c1=O	0.1	i	i	i	-12	i	.	.	.	.	.
Cc1cccc(NC(=S)N/N=C/c2cccn2Cc2ccc(F)cc2)c1	-2.1	i	-14*	-9.3*	-5	i	60%*	i	i	63*	i
CCN1c2ccccc2-c2nc3ccccc3n2C1c1ccco1 (stereo not drawn)	-6.4*	i	-9.1*	-9.2*	-17	i	40%*	28%*	44%*	128*	0.14*
CN(CC(=O)NCCc1ccccc1)CC(=O)Nc1cccc(F)c1	.	.	.	i	.	.	.	.	.	.	.
C/C=C(/C)C(=O)OC1c2c(ccc3ccc(=O)oc23)OC(C)(C)C1OC(=O)/C(C)=C\C (stereo not drawn)	-0.84	i	-13*	-9.1*	-8	i	59%*	i	35%*	126*	0.14*
CSc1sc(C(=O)NNC(C)=O)c2c1C=CCC2	-0.12	i	i	i	-9	i	.	.	.	.	.
O=C(Nc1ccc(Cl)c(S(=O)(=O)N2CCOCC2)c1)c1cc(-c2ccccn2)nc2ccccc12	-0.64	i	-9.5*	-8.8*	-21	i	i	i	i	123*	i
COc1ccccc1Nc1nc(N)nc(CN2CCC(Cc3ccccc3)CC2)n1	-2.7	i	i	i	-19	i	.	.	.	.	.
CC1(C)Cc2cccc(C(=O)Nc3ccc(Cl)cc3)c2O1	0.99	i	-11*	-12*	-10	i	46%*	i	i	89*	0.16*
COc1ccccc1NC(=S)NC(=O)CCCOc1ccc(Cl)cc1Cl	-0.85	i	-23*	-10*	-2	i	58%*	i	30%*	117*	i
CN(/N=C/c1cc(Cl)cc(Cl)c1O)c1c(Cl)cccc1[N+](=O)[O-]	1.4	i	-13*	-11*	-5	i	62%*	i	48%*	116*	0.15*
Cc1ccc(-c2nc(C3CCN(S(=O)(=O)c4ccc(C(C)(C)C)cc4)CC3)no2)cc1	0.54	i	i	i	-7	i	i	i	i	.	.
O=C(COC(=O)c1c2c(nc3ccccc13)CCCC2)c1cccs1	0.61	i	-10*	-12*	-18	i	54%*	i	i	138*	0.12*
COc1ccc(NC(=S)N(CCN2CCCCC2)Cc2ccco2)cc1	-0.72	i	i	i	-21	i	.	.	.	.	.
Cc1ccc(NC(=O)C(C)SCC(=O)Nc2ccc(F)cc2)cc1S(=O)(=O)N1CCOCC1 (stereo not drawn)	-2.6	i	i	i	-10	i	.	.	.	.	.
O=C(NCCN1C(=O)S/C(=C\c2cccnc2)C1=O)c1cc(S(=O)(=O)N2CCOCC2)ccc1F	0.84	i	i	i	-15	i	.	.	.	.	.
COc1ccc(C(=O)CSc2ccc(-c3ccccc3)nn2)cc1	0.68	i	i	i	-8	i	i	i	i	.	.
CC1(C)Cc2cccc(Oc3cc(NN4CCCCC4)c([N+](=O)[O-])cc3[N+](=O)[O-])c2O1	-0.81	6*	-14*	-12*	-7	i	56%*	i	40%*	88*	i
SMILES	Kir21 block	KCNQ1 block	KCNK9 block	KCNK3 block	hERG rescue	KCNQ1 act	KCNK9 inh conf	Kir2-1 spec	HEK293 Tl ctr	KCNK3 inh conf	KCNK3 noninduced
CN1CCc2c(sc(/N=C/c3cc(C(C)(C)C)ccc3O)c2C#N)C1	3.3	i	i	i	-12	i	.	.	.	.	.
CC1=C(C(=O)O)CC(S(=O)(=O)O)C1(C)C (stereo not drawn)	.	.	.	i	.	.	.	.	.	.	.
COc1cc(/C=N/NC(=O)c2ccc(Cn3cc([N+](=O)[O-])cn3)o2)cc(Br)c1O	0.5	i	-16*	-11*	-22	i	57%*	i	35%*	99*	i
O=C(c1ccco1)N1CCCC(N2CCN(c3ccccc3F)CC2)C1 (stereo not drawn)	1.4	i	i	i	-2	i	.	.	.	.	.
Cn1c(CCCOc2ccc(Cl)cc2Cl)nnc1SCC(=O)Nc1ccc(F)c(Cl)c1	1.5	i	i	i	-9	i	i	i	i	.	.
C=CCn1c(SCc2csc(C)n2)nc2sc3c(c2c1=O)CCC(C)C3 (stereo not drawn)	-0.12	i	i	i	-14	i	i	i	i	.	.
O=C(CCCSc1nnnn1-c1cccc2ccccc12)c1ccc(F)cc1	0.16	i	-8.2*	-9.6*	-15	i	i	34%*	i	102*	i
